Assay outcomes deposited in PubChem by several laboratories.
MC4R antag cAMP: blocks human MC4R cAMP signaling | P32245 | MC4R-expressing cells, MTII-stimulated cAMP, LANCE TR-FRET | inhibition, % at 6.5 µM | hit rate 0.48% among 360,000 | AID 540295;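 active = inhibition above its plate's cutoff, the mean of tested wells on that plate plus 3 SD, cut at about 29% in these data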;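 note: 0% = Melanotan II alone and 100% = Melanotan II plus saturating MCL0020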
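Material – human MC4R-expressing U2OS cells · Repeats – no replicates · Detection – TR-FRET with Eu-cAMP and labeled anti-cAMP, 671 nm · Times – compound 30 min, challenge 1 h, detection 1 h · Compound – single nominal compound dose of 6.5 µM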
PfGluPho inh: PfG6PD (Plasmodium falciparum) enzyme inhibition; PfGluPho enzyme, NADPH resazurin-diaphorase fluorescence; inhibition, % at 20 µM; hit rate 0.78% among 350,000;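 active = inhibition reaching at least a set limit at 20 µM in the primary screen, cut at about 59% in these data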;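 note: 0% = DMSO wells with substrate and 100% = DMSO wells lacking glucose-6-phosphate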
MC4R barr agon: agonists of human melanocortin 4 receptor (MC4R) beta-arrestin; U2OS MC4R beta-arrestin complementation, luminescence; percent of melanotan II response, DMSO zero; activation, % at 8.9 µM; hit rate 0.98% among 360,000; AID 540308;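 active = activation above a per-plate cutoff, the mean activation of sample wells on that plate plus 3 SD, cut at about 8% in these data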
ABHD5-PLIN5 inh: ABHD5-PLIN5 protein interaction inhibition | inhibition, % at 4 µM | hit rate 0.78% among 360,000 | Split G. princeps luciferase complementation, luminescence, 4 h;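 active = inhibition above the mean inhibition across every tested compound plus 3 SD, cut at about 22% in these data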;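 note: 0% = DMSO only wells and the 100% control is not disclosed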
B2AR ag: agonists of human beta-2 adrenergic receptor inducing internalization; P07550; response, % (no concentration beside the values); AID 504454; Am2.2-beta2AR cells, FAP receptor internalization, flow cytometry; hit rate 0.43% among 340,000;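 active = response above a set limit, near 3 SD of response in nonfluorescent compounds, cut at about 42% in these data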
Target sequence (P07550 whole entry, looked up): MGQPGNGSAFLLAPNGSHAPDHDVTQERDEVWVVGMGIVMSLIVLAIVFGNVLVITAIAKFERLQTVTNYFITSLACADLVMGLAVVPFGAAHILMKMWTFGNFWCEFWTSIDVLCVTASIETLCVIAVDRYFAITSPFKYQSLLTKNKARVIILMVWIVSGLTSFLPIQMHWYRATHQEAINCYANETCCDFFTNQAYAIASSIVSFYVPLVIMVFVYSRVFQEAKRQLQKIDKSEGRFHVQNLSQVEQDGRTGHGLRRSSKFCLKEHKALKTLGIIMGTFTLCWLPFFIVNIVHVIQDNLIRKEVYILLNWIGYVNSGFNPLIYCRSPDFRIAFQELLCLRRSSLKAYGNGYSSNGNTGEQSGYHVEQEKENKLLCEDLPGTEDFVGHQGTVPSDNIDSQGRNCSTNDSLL
ABHD5-PLIN5 conf: ABHD5-PLIN5 interaction inhibition, confirmed. biochemical ABHD5-PLIN5 interaction, luminescence. AID 651612. shares compounds with ABHD5-PLIN5 inh. hit rate 67% among 2,200. inhibition, % at 4 µM; in the data active = inhibition above about 23%;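 note: 0% = DMSO vehicle wells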
HNF4 counter: counter-screen for ABHD5-PLIN5 inhibitors: HNF4 split-luciferase | shares compounds with ABHD5-PLIN5 inh | HNF4 dimerization, luminescence, biochemical | inhibition, % at 4 µM | hit rate 77% among 2,200 | AID 651674;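 active = mean inhibition across replicate wells exceeding the computed hit threshold, cut at about 13% in these data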;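 note: light from luciferase halves that rejoin when HNF4 fusion proteins dimerize; 0% = DMSO only wells and the 100% control is not given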
* hit, by the source's call; x = no result shown. Hits are enriched below; roughly 3% of the tested compounds scored in any of these assays.

SMILES | MC4R antag cAMP | PfGluPho inh | MC4R barr agon | ABHD5-PLIN5 inh | B2AR ag | ABHD5-PLIN5 conf | HNF4 counter
Cc1ccc(C)c(S(=O)(=O)N2CCN(Cc3cc4c(cc3O)OCO4)CC2)c1 | -8 | 38 | -2 | 25* | -2 | 35* | 65*
C=CC[C@H](CC(=O)N(CCO)Cc1ccccc1)C(=O)NCCOC(=O)[C@H](CC=C)CC(=O)OC(C)(C)C | 11 | 11 | -2 | 0 | 2 | x | x
COc1cc(C2/C(=C(\O)c3ccc4c(c3)OCCO4)C(=O)C(=O)N2Cc2ccco2)cc(OC)c1OC (configuration not stated) | 10 | -9 | 3 | 29* | 2 | 3 | 5
Cc1cc(C)n(CCC(=O)N/N=C/c2cccc([N+](=O)[O-])c2)n1 | -9 | 8 | 1 | -7 | -3 | x | x
N#Cc1cc(Oc2cccc3cccnc23)c(-n2nnc3ccccc32)cc1C#N | 16 | 50 | -3 | 69* | 13 | 13 | 50*
O=C(NCc1ccc2c(c1)OCO2)c1nc(S(=O)(=O)Cc2ccccc2F)ncc1Cl | 0 | 29 | -6 | 76* | 16 | 84* | 106*
Cc1nc(NC(=O)/C=C/c2ccccc2)n[nH]1 | 5 | 4 | -2 | 25* | 14 | 42* | 38*
COC(=O)/C=C1/SC(=NC(=O)c2cccc([N+](=O)[O-])c2)NC1=O | -2 | -11 | -4 | -6 | 4 | x | x
Cc1cc(-c2nn(-c3ccccc3F)cc2CN2CCN(c3ccncc3)CC2)c(C)s1 | 12 | -13 | 1 | 28* | 20 | 7 | -3
C(=C\c1ccco1)/C1=NN(c2ccccc2)C(c2ccco2)C1 (configuration not stated) | 2 | 53 | -1 | 34* | -10 | 27* | 18*
COc1ccc(NC(=O)C(c2ccc(OC)cc2)n2c(=O)c(-c3ccco3)nc3ccccc32)cc1 (configuration not stated) | x | x | x | 42* | x | 39* | 5
CCOC(=O)C1=CCN(S(=O)(=O)c2ccc(C)cc2)[C@H]1c1ccccc1Cl | x | x | x | -6 | x | x | x
c1ccc(C2[C@H]3CN(CC4CCCCC4)[C@H](c4ccccc4)C34CC2(c2cccnc2)C4)cc1 (some centres not stated) | 0 | 13 | 1 | -3 | 1 | x | x
CC1CCC2(CC1)NC(=O)N(CC(=O)Nc1ccc3c(c1)OCCO3)C2=O (configuration not stated) | 10 | 13 | -3 | -1 | -1 | x | x
OC(c1cc(Cl)cc(Cl)c1)c1ncc(-c2ccccc2F)[nH]1 (configuration not stated) | 2 | x | 2 | -18 | x | x | x
Cc1cccc(/C=C/C(=O)c2ccc(NC3=NCCCS3)cc2)c1 | -18 | 0 | -4 | 52* | 10 | 79* | 61*
O=C1COc2ccc(C(=O)/C=C/c3ccccc3)cc2N1 | 17 | -2 | 3 | 47* | 3 | 77* | 62*
CCCc1ccc(C2C3=C(CC(C)(C)CC3=O)NC3=C2C(=O)c2ccccc23)cc1 (configuration not stated) | 0 | 17 | -1 | 42* | 12 | 66* | 75*
CC1(N2CCCCC2)C(=O)c2ccccc2C1=O | 24 | 5 | 1 | 4 | -2 | x | x
CC(C)c1ccc(NC(=O)C2(C)Cc3c(-c4cccc(C(N)=O)c4)ccnc3O2)cc1 (configuration not stated) | 10 | x | 1 | 2 | x | x | x
CCCCCNC(=O)C(C1CC1)n1c(=O)c(-c2ccco2)nc2ccccc21 (configuration not stated) | x | x | x | 31* | x | 61* | 23*
O=C(O)c1ccccc1C(=O)c1ccc2oc(=O)[nH]c2c1 | 12 | -22 | 0 | 0 | 5 | x | x
O=C(COC(=O)c1sc2cc(F)ccc2c1Cl)Nc1ncc(Cl)cc1Cl | 9 | -2 | 0 | -12 | 2 | x | x
C=C(C)COC(=O)c1ccccc1C(=O)OCC1(C)CO1 (configuration not stated) | 5 | 3 | -2 | 2 | -7 | x | x
Cc1ccc(-c2ccc(=O)n(CC(=O)N3CCN(c4cccc(C)c4)C(C)C3)n2)cc1 (configuration not stated) | 17 | -5 | 7 | 1 | 6 | x | x
SMILES | MC4R antag cAMP | PfGluPho inh | MC4R barr agon | ABHD5-PLIN5 inh | B2AR ag | ABHD5-PLIN5 conf | HNF4 counter
CC(=O)Oc1ccc(OC(C)=O)c2c1CC(C)=C(C)C2 | 0 | 2 | -2 | 31* | 21 | 32* | 24*
C#CCNC(=O)C1=C[C@H](C2CCCCC2)[C@@H](CCCO)[C@H](OCC)O1 | 5 | 5 | 0 | 101* | 3 | 3 | 1
Cc1ccc([N+](=O)[O-])cc1NC(=O)CSc1nncn1-c1ccccn1 | -1 | 3 | -1 | 24* | -11 | -2 | 5
Cc1cc(NC(=O)CC(C)C)c(=O)n(Cc2ccccc2F)c1 | 2 | 9 | -1 | -14 | -11 | x | x
N#C/C(=C/c1ccc(N2CCCCC2)o1)c1cccc(F)c1 | 2 | 41 | 5 | 20 | -71 | x | x
CC[n+]1c(/C=C/c2ccc(N(C)C)cc2)ccc2ccccc21 | -36 | 15 | -3 | 29* | -82 | 27* | 28*
CC(=O)Nc1ccc(N(C(=O)Cc2c[nH]c3ccccc23)C(C(=O)NC2CCCCC2)c2ccco2)cc1 (configuration not stated) | 5 | 11 | -2 | -3 | -1 | x | x
N#C/C(=C\c1ccc(N2CCOCC2)o1)C(=O)NCCc1ccccc1 | 1 | 18 | 1 | 25* | -7 | 19 | 32*
CC(C)Cn1c(N)c(C(=O)COC(=O)Cc2cccc(C(F)(F)F)c2)c(=O)n(C)c1=O | 7 | 14 | -2 | -5 | 5 | x | x
CCOc1ccc(CCN2C(=S)N([C@@H](Cc3ccc(O)cc3)CN3CCC[C@@H]3CN3C(=S)NC[C@@H]3CC(C)C)C[C@@H]2CC(C)C)cc1 | x | x | x | 28* | x | 7 | 9
CCCCCCCCCC[n+]1cccc2c3ccccc3ccc21 | -17 | 8 | 49* | 27* | -4 | 18 | 5
Cc1ccc(NC(=O)CS(=O)(=O)c2cn(C)c3ccccc23)c(C)c1 | 6 | 16 | 0 | 6 | 0 | x | x
COc1ccc(C(=O)/C=C2/C(=O)Nc3ccccc32)cc1 | 11 | 16 | 1 | 36* | 45* | 72* | 85*
Cc1cccc(C(=O)NCCc2nnc(SCC(=O)Nc3cccc(C(=O)O)c3)n2C)c1 | 6 | -6 | 0 | 9 | 9 | x | x
COc1ccc(NC(=O)C(c2ccc(C#N)cc2)n2c(=O)c(-c3ccco3)nc3ccccc32)cc1 (configuration not stated) | x | x | x | 24* | x | 22* | 1
Cc1cc(C(=O)Nc2sc3c(c2C#N)CCC3)no1 | -1 | -5 | -1 | -6 | -4 | x | x
CC(=O)Nc1ccc(Nc2nc(C)c([N+](=O)[O-])c(N(C)c3ccccc3)n2)cc1 | 2 | 13 | -1 | 1 | 5 | x | x
